Laboratory results published in ChEMBL document CHEMBL3351588, “Design, synthesis and biological evaluation of N-alkyl or aryl substituted isoindigo derivatives as potential dual cyclin-dependent kinase 2 (CDK2)/glycogen synthase kinase 3β (GSK-3β) phosphorylation inhibitors” (Eur J Med Chem, 2014).
The source made the active and inactive calls. No cut-off for these calls is given here.

Tests used:
K562 [1] = assay: Induction of apoptosis in human K562 cells assessed as early apoptotic cells level at 5 uM after 24 hrs by Annexin V-FITC/propidium iodide staining based flow cytometry (reference value: […]); assay type: functional
K562 [2] = assay: Induction of cell morphological changes in human K562 cells assessed as chromatin condensation at 5 to 30 uM after 24 hrs by Hoechst 33342/propidium iodide staining based inverted fluorescence microscopy; assay type: functional
Summary of the method: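 Cells treated for 24 h with 5.0–30.0 μM or with 0.5% DMSO, then collected and washed with PBS. Stained with Hoechst 33342 (5.0 μg/mL, 10 min, 37 °C), then with PI (10.0 μg/mL, 10 min, room temperature, dark). Nuclei scored by fluorescence microscopy as condensed/bright, fragmented, or PI-positive.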

[3] = molecular target: Glycogen synthase kinase-3 beta (Homo sapiens) (UniProt P49841); assay: Inhibition of GSK3beta Ser9 phosphorylation in human K562 cells at 5 to 30 uM after 24 hrs by Western blotting method; assay type: cell-based
K562 [4] = assay: Induction of cell cycle arrest in human K562 cells assessed as accumulation at G0/G1 phase at 5 uM after 24 hrs by propidium iodide staining based flow cytometry (reference value: 36.14%); assay type: functional
K562 [5] = assay: Induction of cell cycle arrest in human K562 cells assessed as accumulation at S phase at 30 uM after 24 hrs by propidium iodide staining based flow cytometry (reference value: 44.90%); assay type: functional
K562 [6] = assay: Induction of apoptosis in human K562 cells assessed as early apoptotic cells level at 10 uM after 24 hrs by Annexin V-FITC/propidium iodide staining based flow cytometry (reference value: […]); assay type: functional
K562 [7] = assay: Increase in GSK3beta protein expression in human K562 cells at 5 to 30 uM after 24 hrs by Western blotting method; assay type: functional, cell-based
Summary of the method: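 K562 cells treated for 24 h; negative control DMSO 0.5% v/v, meisoindigo positive control. Lysates separated on 10% SDS-PAGE and transferred to nitrocellulose. Blocked with 5% milk in PBS-0.1% Tween-20, then probed for GSK-3β and p-GSK-3β (Ser9) for 2 h at room temperature, with β-actin as loading control. Detected with IRDye secondaries by infrared imaging and quantified by band gray value; p<0.05 versus DMSO.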

K562 [8] = assay: Induction of apoptosis in human K562 cells assessed as necrotic cells level at 15 uM after 24 hrs by Annexin V-FITC/propidium iodide staining based flow cytometry (reference value: 0.0%); assay type: functional
Summary of the method: (§1)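 K562 cells exposed for 24 h or 48 h to 0, 5.0, 10.0, 15.0, 20.0 or 30.0 µM; vehicle DMSO 0.5% v/v. Cells stained with FITC-Annexin V, then counterstained with PI, and analysed by FACScan flow cytometry. Quadrants: Annexin V−/PI− viable; Annexin V+/PI− early apoptotic; Annexin V+/PI+ late apoptotic/necrotic.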

K562 [9] = assay: Induction of apoptosis in human K562 cells assessed as early apoptotic cells level at 30 uM after 48 hrs by Annexin V-FITC/propidium iodide staining based flow cytometry (reference value: 0.24%); assay type: functional; summary of the method: as §1
K562 [10] = assay: Reduction in c-myc protein expression in human K562 cells at 5 to 30 uM after 24 hrs by Western blotting method; assay type: functional, cell-based
K562 [11] = assay: Induction of apoptosis in human K562 cells assessed as viable cells level at 5 uM after 48 hrs by Annexin V-FITC/propidium iodide staining based flow cytometry (reference value: 99.21%); assay type: functional; summary of the method: as §1
K562 [12] = assay: Induction of apoptosis in human K562 cells assessed as viable cells level at 10 uM after 24 hrs by Annexin V-FITC/propidium iodide staining based flow cytometry (reference value: 97.64%); assay type: functional; summary of the method: as §1
K562 [13] = assay: Induction of apoptosis in human K562 cells assessed as viable cells level at 5 uM after 24 hrs by Annexin V-FITC/propidium iodide staining based flow cytometry (reference value: 97.64%); assay type: functional; summary of the method: as §1

Chain of Glycogen synthase kinase-3 beta (Homo sapiens) (P49841 whole entry, looked up): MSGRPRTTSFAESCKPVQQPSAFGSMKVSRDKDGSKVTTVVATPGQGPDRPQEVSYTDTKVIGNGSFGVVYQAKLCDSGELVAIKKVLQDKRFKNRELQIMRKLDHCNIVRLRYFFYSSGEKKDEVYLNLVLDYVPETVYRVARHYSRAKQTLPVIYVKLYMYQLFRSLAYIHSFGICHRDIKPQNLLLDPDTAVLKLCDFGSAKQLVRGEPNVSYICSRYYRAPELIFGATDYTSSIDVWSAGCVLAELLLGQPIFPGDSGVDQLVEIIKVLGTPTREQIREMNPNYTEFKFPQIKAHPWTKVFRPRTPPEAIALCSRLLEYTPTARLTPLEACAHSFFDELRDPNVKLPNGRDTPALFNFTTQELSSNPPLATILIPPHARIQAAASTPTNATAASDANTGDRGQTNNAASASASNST

In the case of `COc1ccc(N2C(=O)/C(=C3/C(=O)Nc4ccccc43)c3ccccc32)cc1`, the Activity (K562 [1]) is reported as 2.25%, the Activity (K562 [2]) is reported as “Active” and the inhibition [3] is reported as “Dose-dependent effect”. The Activity (K562 [4]) was 37.16%, the Activity (K562 [5]) was 62.77% and the Activity (K562 [6]) was 4.4%. For the same compound, the Activity (K562 [7]) was “Dose-dependent effect”, the Activity (K562 [8]) was 0.01% and the Activity (K562 [9]) was 19.3%. The inhibition (K562 [10]) was “Dose-dependent effect”, the Activity (K562 [11]) was 97.78% and the Activity (K562 [12]) was 93.14%. For the same compound, the Activity (K562 [13]) was 96.21%.
